Source: ChEMBL document CHEMBL3526035, “Role of the intestinal peptide transporter PEPT1 in oseltamivir absorption: in vitro and in vivo studies” (Drug Metab Dispos, 2012)
Where a SMILES comes first, the peptide text is derived from it. [ ]: non-standard residue; d: D form. Sar = CNCC(=O)O

Tests used:
[1] = Drug uptake in CHOK1 cells at 2 uM after 10 mins measured per mg protein by HPLC coupled with radiodetection analysis; format: ADME, cell-based, Cricetulus griseus; conditions: chinese hamster, cho-k1, 10 min
Method in brief: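 CHO-K1 cells given 2 μM [3H]Gly-Sar in KH buffer at pH 6 for 10 min at 37°C. Ice-cold PBS-BSA quench, then washes and Triton lysis. Scintillation counts expressed as pmol/mg protein (BCA). n=6 experiments.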

[2] = target: T1, Solute carrier family 15 member 1 (Homo sapiens, UniProt P46059); experiment: Drug uptake in CHOK1 cells expressing human PEPT1 by HPLC coupled with radiodetection analysis; format: ADME, cell-based; conditions: cho-k1, TDE = time-dependent effect
T1 sequence (P46059 whole entry): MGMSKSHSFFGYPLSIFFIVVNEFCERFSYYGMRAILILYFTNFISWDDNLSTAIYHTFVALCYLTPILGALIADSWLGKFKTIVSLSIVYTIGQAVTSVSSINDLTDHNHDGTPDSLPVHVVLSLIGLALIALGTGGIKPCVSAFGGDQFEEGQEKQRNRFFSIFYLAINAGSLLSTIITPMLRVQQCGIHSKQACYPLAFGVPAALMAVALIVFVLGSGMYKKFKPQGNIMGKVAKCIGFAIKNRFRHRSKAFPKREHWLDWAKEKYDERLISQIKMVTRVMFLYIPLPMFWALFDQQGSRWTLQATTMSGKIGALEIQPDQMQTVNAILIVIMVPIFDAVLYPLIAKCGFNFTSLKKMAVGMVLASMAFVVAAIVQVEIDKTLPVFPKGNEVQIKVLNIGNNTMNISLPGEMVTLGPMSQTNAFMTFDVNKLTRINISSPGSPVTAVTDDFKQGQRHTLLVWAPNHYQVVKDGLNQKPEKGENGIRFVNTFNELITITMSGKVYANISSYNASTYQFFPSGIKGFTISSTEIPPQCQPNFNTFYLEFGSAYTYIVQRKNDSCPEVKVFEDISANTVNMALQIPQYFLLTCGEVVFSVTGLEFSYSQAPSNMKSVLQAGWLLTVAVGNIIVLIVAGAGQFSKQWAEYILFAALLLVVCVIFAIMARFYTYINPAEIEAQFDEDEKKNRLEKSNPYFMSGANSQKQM
Method in brief: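 Accumulation of [14C]oseltamivir or its carboxylate in CHO-PEPT1 versus CHO-K1 cells. Conditions varied: KH buffer (with MES) or Hanks' balanced salt solution, pH 5 or 6 readjusted after substrate addition, 30 s to 15 min at 37°C. Uptake was quenched with ice-cold PBS-BSA, followed by Triton X-100 lysis, scintillation counting, and BCA protein normalization. HPLC-radiodetection checked ester stability.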

[3] = target: T1, Solute carrier family 15 member 1; experiment: Drug uptake in CHOK1 cells expressing human PEPT1 at 2 uM after 10 mins measured per mg protein by HPLC coupled with radiodetection analysis; format: ADME, cell-based; conditions: cho-k1, 10 min
Method in brief: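 Transporter functionality check: 2 µM [3H]Gly-Sar was incubated for 10 min at 37°C, pH 6, in KH/MES buffer with CHO-PEPT1 versus CHO-K1 cells. Intracellular radioactivity in Triton X-100 lysates was expressed as pmol/mg protein (BCA). Six independent experiments, triplicate wells.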

[4] = Drug uptake in CHOK1 cells at 2 uM at pH 4 to 8 after 10 mins by HPLC coupled with radiodetection analysis; format: ADME, cell-based, Cricetulus griseus; conditions: chinese hamster, cho-k1, pH 4, 10 min
Method in brief: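 [3H]Gly-Sar at 2 μM in KH buffer over pH 4-8, incubated with CHO-K1 cells for 10 min at 37°C. Accumulated radioactivity in cell lysates counted and normalised to protein. Three independent experiments.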

In the case of `CN(CC(=O)O)C(=O)CN` [GLYCYLSARCOSINE] (H-Gly-[Sar]-OH), the Drug uptake [1] is reported as 1.1 pmol, the Drug uptake [2] is reported as “tde” and the Drug uptake [3] is reported as 182 pmol. For the same molecule, the Drug uptake [4] was “Active”.
